Activity calls are given as the source filed them. No cut-off for these calls is given here.
Assays:
[1] = target: Delta-aminolevulinic acid dehydratase (Yersinia enterocolitica W22703) (UniProt F4MUJ9); experiment: Inhibition of Yersinia enterocolitica recombinant PBGS expressed in Escherichia coli using 5-ALA as substrate at 50 to 200 uM at pH 7 to 8.5 by buffer scan assay in presence of KCl
[2] = target: Delta-aminolevulinic acid dehydratase (Pseudomonas aeruginosa (strain ATCC 15692 / PAO1 / 1C / PRS 101 / LMG12228)) (UniProt Q59643); experiment: Inhibition of Pseudomonas aeruginosa PAO1 recombinant PBGS assessed as inhibition of octamer-inducing effect of Mg2+ by nondenaturing PAGE analysis
In short: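 PaPBGS (3 μg) preincubated 20 min at 37 °C in assay buffer with 1 mM Mg2+, 100 mM K+ and wALADin1, no 5-ALA. Run on 7.5% nondenaturing PAGE at 4 °C for 15–20 h. Coomassie for oligomer state; in-gel activity with 500 μM 5-ALA stained with Ehrlich's reagent.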

[3] = target: Delta-aminolevulinic acid dehydratase (Pseudomonas aeruginosa (strain ATCC 15692 / PAO1 / 1C / PRS 101 / LMG12228)) (UniProt Q59643); experiment: Inhibition of Pseudomonas aeruginosa PAO1 recombinant PBGS using low 5-ALA level as substrate at 50 to 200 uM by buffer scan assay
[4] = target: Delta-aminolevulinic acid dehydratase (Yersinia enterocolitica W22703) (UniProt F4MUJ9); experiment: Stimulation of Yersinia enterocolitica recombinant PBGS expressed in Escherichia coli at 125 to 2000 uM by nondenaturing PAGE analysis in presence of Mg2+ and K+
In short: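 YePBGS (2 μg) preincubated 20 min at 37 °C in BTP pH 8.0 buffer with K+, Mg2+ and wALADin1. Run on 7.5% nondenaturing PAGE; Coomassie stain and in-gel activity (100 mM KCl, 10 mM MgCl2, 500 μM 5-ALA) read with Ehrlich's reagent.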

[5] = target: Delta-aminolevulinic acid dehydratase (Pseudomonas aeruginosa (strain ATCC 15692 / PAO1 / 1C / PRS 101 / LMG12228)) (UniProt Q59643); experiment: Competitive inhibition of Pseudomonas aeruginosa PAO1 recombinant PBGS using 0.2 mM 5-ALA as substrate assessed as increase in Km at 50 to 200 uM at pH 7.5 by Michaelis-Menten plot analysis in presence of MgCl2
In short: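 PaPBGS under "standard inhibitory" conditions (100 mM Tris-HCl pH 7.5, 1 mM MgCl2, no KCl). 5-ALA varied for substrate-response curves at several wALADin1 levels; KM and VMAX derived from the fits. Incubation at 36 °C.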

Chain of Delta-aminolevulinic acid dehydratase (Pseudomonas aeruginosa (strain ATCC 15692 / PAO1 / 1C / PRS 101 / LMG12228)) (Q59643 whole entry): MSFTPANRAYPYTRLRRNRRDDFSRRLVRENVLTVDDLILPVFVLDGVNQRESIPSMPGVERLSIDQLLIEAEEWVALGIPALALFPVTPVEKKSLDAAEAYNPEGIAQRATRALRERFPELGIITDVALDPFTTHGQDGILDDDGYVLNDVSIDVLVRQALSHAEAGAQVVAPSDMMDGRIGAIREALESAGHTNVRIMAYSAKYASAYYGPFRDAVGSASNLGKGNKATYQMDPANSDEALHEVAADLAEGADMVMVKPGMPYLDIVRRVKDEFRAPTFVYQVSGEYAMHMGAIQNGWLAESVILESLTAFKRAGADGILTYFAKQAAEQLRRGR
Chain of Delta-aminolevulinic acid dehydratase (Yersinia enterocolitica W22703) (F4MUJ9 as listed by the source): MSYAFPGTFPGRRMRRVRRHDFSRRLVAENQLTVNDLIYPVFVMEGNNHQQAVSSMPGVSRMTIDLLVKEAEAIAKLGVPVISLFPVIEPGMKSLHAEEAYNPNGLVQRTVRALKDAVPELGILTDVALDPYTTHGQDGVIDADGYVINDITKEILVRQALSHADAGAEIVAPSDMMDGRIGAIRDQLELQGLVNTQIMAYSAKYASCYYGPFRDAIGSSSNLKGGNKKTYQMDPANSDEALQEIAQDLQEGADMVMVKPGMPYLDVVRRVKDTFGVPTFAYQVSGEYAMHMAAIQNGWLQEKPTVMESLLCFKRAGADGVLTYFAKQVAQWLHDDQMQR

Q: `O=C(O)c1ccc2c(c1)nc(CCNC(=O)c1cccs1)n2Cc1cccc(C(F)(F)F)c1` was tested. Which inhibition [1] did it give?
A: Its inhibition is “Active”.

Q: And the inhibition [2]?
A: Its inhibition is “Dose-dependent effect”.

Q: What about the inhibition [3] of the same compound?
A: Its inhibition is “Active”.

Q: What about the Activity [4] of the same compound?
A: The Activity was “inactive”.

Q: What about the inhibition [5] of the same compound?
A: The inhibition was “Active”.
